This is a sample that favours compounds with a hit; in the whole collection about 2.3% have one here.
PRMT1 FP inh: PRMT1 (human) inhibition, primary screen; Q99873; recombinant PRMT1, activity-based probe fluorescence polarization; inhibition, % at 2.79 µM; 370,000 tested, 1.3% active; AID 652257;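 active = inhibition above about 21% made by adding two undisclosed values, limit read from the data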
GSTO1 counter: counter-screen for RBBP9 inhibitors: inhibitors of human GSTO1; inhibition, % at 5.96 µM; AID 1974; P78417; 300,000 tested, 1.1% active; recombinant GSTO1, activity-based probe fluorescence polarization;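 active = inhibition above the campaign mean inhibition plus 3 SD, cut at about 35% in these data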
Target sequence (P78417 whole entry, looked up): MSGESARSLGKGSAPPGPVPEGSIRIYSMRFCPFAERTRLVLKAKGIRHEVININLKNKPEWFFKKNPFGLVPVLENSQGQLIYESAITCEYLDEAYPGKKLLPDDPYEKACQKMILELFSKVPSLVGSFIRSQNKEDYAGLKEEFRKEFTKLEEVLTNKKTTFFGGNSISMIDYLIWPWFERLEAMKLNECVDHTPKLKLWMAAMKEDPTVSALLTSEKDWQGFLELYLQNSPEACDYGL
PAD4 FP inh: blocks human protein arginine deiminase 4; Q9UM07; recombinant PAD4, RCA probe fluorescence polarization; inhibition, % at 6.36 µM; 330,000 tested, 0.41% active;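 active = percent inhibition above a cutoff equal to the mean of all tested compounds plus 3 SD, cut at about 15% in these data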
Fam108B counter: blocks mouse Fam108B hydrolase in RBBP9 counter-screen. AID 1947. 300,000 tested, 0.33% active. inhibition, % at 9.51 µM. recombinant Fam108B, FP-Rh probe fluorescence polarization;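 active = inhibition above the screen mean inhibition plus 3 SD, computed separately per campaign, cut at about 18% in these data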;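 note: inhibitors lower polarization as less probe binds the enzyme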
PME-1 primary: blocks human protein phosphatase methylesterase 1 | Q9Y570 | recombinant PME-1, FP-Rh probe fluorescence polarization | inhibition, % at 5.9 µM | 320,000 tested, 0.53% active;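 active = inhibition above the campaign mean of all compounds plus 3 SD, cut at about 26% in these data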;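 note: competitive labeling of PME-1 active site by serine hydrolase directed probe; inhibitors block probe labeling so polarization falls and inhibition rises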
RBBP9 inhibitor: blocks human serine hydrolase RBBP9. O75884. recombinant RBBP9, FP-Rh probe fluorescence polarization. inhibition, % at 7.94 µM. 220,000 tested, 0.2% active. AID 1515;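 active = inhibition above the campaign mean of all tested compounds plus 3 SD, cut at about 14% in these data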
Target sequence (O75884 whole entry, looked up): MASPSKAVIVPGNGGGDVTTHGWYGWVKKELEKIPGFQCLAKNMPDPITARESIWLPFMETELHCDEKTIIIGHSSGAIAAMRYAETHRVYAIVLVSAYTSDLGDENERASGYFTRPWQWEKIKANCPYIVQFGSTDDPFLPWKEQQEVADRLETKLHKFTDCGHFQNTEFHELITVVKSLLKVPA
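Material: RBBP9 protein. Amount: RBBP9 at 2.5 µM in dispensed solution, before mixing. Schedule: 30 min then 45 min, 25 °C. Medium: Tris buffer pH 8.0, NaCl, Pluronic. Measured by: fluorescence polarization. Measure: percent inhibition from mP, scaled between DMSO and no-protein wells. Replication: one well per compound.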
GSTO1 confirm: confirmation of human GSTO1 inhibitors | inhibition, % at 5.96 µM | 2,400 tested, 54% active | shares compounds with GSTO1 counter | recombinant GSTO1, probe fluorescence polarization;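 active = inhibition above the primary screen's cutoff, its mean inhibition plus 3 SD, cut at about 35% in these data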;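 note: loss of polarization as inhibitors block binding of rhodamine sulfonate ester activity probe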
GSTO1 recomb ABPP: GSTO1 (human) inhibition by gel ABPP; shares compounds with GSTO1 counter; recombinant GSTO1, gel ABPP SE-Rh probe fluorescence; inhibition, % at 1 µM; 130 tested, 30% active; AID 463110;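 active = inhibition of the enzyme GSTO1 above about 75%, limit read from the data; inactive = inhibition below that limit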
Of the large screens only hits and unclear results are named; the others gave an inactive call (follow-up assays come after a bar, where shown).

Cc1ccc(Sc2ccc(NC(=O)CCl)cc2)c(C)c1	GSTO1 counter 78 | GSTO1 confirm 89
N#Cc1ccccc1NC(=O)CSc1cn[nH]n1	none (no result: RBBP9 inhibitor)
CCCc1cc(=O)oc2c(CN3CCCC3)c(O)c(Cl)cc12	none
CC1=C(C)/C(=N/OC(=O)c2cccc([N+](=O)[O-])c2)C=CC1=O	GSTO1 counter 47.2 (no result: PRMT1 FP inh) | GSTO1 confirm inactive
COc1ccc(-n2nc(C(=O)NCC3CCCO3)c3ccccc3c2=O)cc1 (centres undefined)	none (no result: RBBP9 inhibitor)
COC(=O)CCC(=O)OC1(C)C(=O)C2=CN(CCCOC(C)C)C(c3ccc(OC)cc3)=CC2=C(Br)C1=O (centres undefined)	GSTO1 counter 52 (no result: PRMT1 FP inh, RBBP9 inhibitor) | GSTO1 confirm 65
O=C(CN1CCC(N2CCCCC2)CC1)N1CCOCC1	none
COC(=O)CCC(=O)OC1(C)C(=O)C2=CN(Cc3ccccc3)C(c3ccc(OC)cc3)=CC2=C(Br)C1=O (centres undefined)	GSTO1 counter 50 (no result: RBBP9 inhibitor) | GSTO1 confirm inactive
CCOc1ccc(S(=O)(=O)Nc2ccccc2C(=O)N(C)C2CCN(C)CC2)cc1	none (no result: GSTO1 counter, Fam108B counter, RBBP9 inhibitor)
CCOC(=O)C(C(=O)OCC)C(Nc1cccc(Br)c1)c1ccccc1 (centres undefined)	none
COCCNC(=O)COC(=O)c1nsc(Cl)c1Cl	none
O=C(CCl)N(CCc1ccccc1)CCc1ccccc1	GSTO1 counter 79.1 (no result: RBBP9 inhibitor) | GSTO1 confirm 95.7 | GSTO1 recomb ABPP 82.0
CCc1cc[n+](C2=C([O-])c3ccccc3C(=O)/C2=N\S(=O)(=O)c2cccs2)cc1	GSTO1 counter 82.9 | GSTO1 confirm 81.8
O=c1c2ccccc2cnn1Cc1n[nH]c(=S)n1C1CC2CCC1C2 (centres undefined)	none
O=c1oc2cc(O)ccc2c2oc3cc(O)ccc3c12	GSTO1 counter 39 | GSTO1 confirm 49
CC1CCCC(NC(=O)CSC2CCCCC2)C1C (centres undefined)	none
Oc1ccccc1Oc1ncc(Br)c(N2CCOCC2)n1	none
Cc1ccc(C2C3C(=O)N(c4ccccc4)C(=O)C3N3CCCN23)cc1 (centres undefined)	none
Cc1cccc(C)c1NC(=O)CSc1nc2ccccc2c(=O)[nH]1	none
O=C(CN1CCCC1)N/N=C/c1c(O)ccc2ccccc12	GSTO1 counter 38.2 (no result: RBBP9 inhibitor) | GSTO1 confirm inactive
Cc1ccc(NC(=O)c2cc(CC(C)C)nc3ccccc23)cc1	GSTO1 counter 42 (no result: RBBP9 inhibitor) | GSTO1 confirm inactive
COC(=O)C1=C(C)N(CC2CCCO2)C(=O)/C1=C\c1ccc(O)cc1 (centres undefined)	GSTO1 counter 43 | GSTO1 confirm inactive
O=C(CNC(=S)NC(=O)c1ccc(Br)o1)c1ccccc1	GSTO1 counter 46 | GSTO1 confirm inactive
O=c1c2ccccc2nc(COc2ccccc2)n1/N=C/c1ccc(O)c(O)c1	GSTO1 counter 52.9 | GSTO1 confirm inactive
O=C(CCl)Nc1cc(-c2ccccc2)nn1-c1ccccc1	GSTO1 counter 65 | GSTO1 confirm 89
COc1ccc(NC(=O)C2=CC(c3ccc(OC)cc3)=NS(=O)(=O)N2C)cc1	none (no result: RBBP9 inhibitor)
CCOC(=O)c1ccc(S(=O)(=O)N2CCN(C(=O)c3cc4ccccc4o3)CC2)cc1	none (no result: GSTO1 counter, PAD4 FP inh, Fam108B counter, PME-1 primary, RBBP9 inhibitor)
CCCC(CCC)c1nnc(NC(=O)c2ccco2)s1	none (no result: RBBP9 inhibitor)
Cc1ccc(-c2noc(CSc3nnnn3C3CCCCC3)n2)cc1	GSTO1 counter 39.6 | GSTO1 confirm inactive
CC/C(=N/Nc1ccccc1C)c1cnnc(SC)n1	GSTO1 counter 44.1 | GSTO1 confirm inactive
O=C(O)Cc1cc(I)c(Oc2ccc(O)c(I)c2)c(I)c1	GSTO1 counter 62 (no result: PRMT1 FP inh) | GSTO1 confirm 56
O=C(N/N=C/c1cc(Br)c(Br)o1)c1cccnc1	GSTO1 counter 44 | GSTO1 confirm inactive
O=C1C(NS(=O)(=O)c2cccs2)=C(N2CCN(c3cccc(C(F)(F)F)c3)CC2)C(=O)c2ccccc21	GSTO1 counter 48 | GSTO1 confirm inactive
C/C(=C\c1ccccc1)C1Nc2cccc3cccc(c23)N1	none (no result: PRMT1 FP inh, GSTO1 counter, Fam108B counter, RBBP9 inhibitor)
O=C(N/N=C\c1cc(Br)c(Br)o1)c1cncc(Br)c1	none
Cc1ccccc1NC(=O)CSc1nnc(-c2ccco2)n1N	none (no result: RBBP9 inhibitor)
O=C(N=Nc1c(O)[nH]c2ccc([N+](=O)[O-])cc12)c1ccccc1Cl	GSTO1 counter 45 | GSTO1 confirm inactive
COc1ccc(CNCCC(c2ccccc2)c2ccc3c(c2)OCO3)cc1 (centres undefined)	none
O=C(CCl)Nc1ccccc1C(=O)c1ccccc1	GSTO1 counter 82 | GSTO1 confirm 98
COC(=O)CCC(=O)OC1(C)C(=O)C2=CN(CC3CC3)C(c3ccc(OC)cc3)=CC2=C(Br)C1=O (centres undefined)	GSTO1 counter 51 (no result: PRMT1 FP inh, RBBP9 inhibitor) | GSTO1 confirm 36
COc1ccc(/C=C2\SC(=O)NC2=S)cc1OC	PRMT1 FP inh 47, GSTO1 counter 62 | GSTO1 confirm 72
CCn1cc(NC(=O)CCl)c(C)n1	GSTO1 counter 72.4 (no result: PRMT1 FP inh) | GSTO1 confirm 80.9
O=C(Nc1ccc(Cl)c(-c2nc3ccccc3[nH]2)c1)c1cccnc1	none
COc1ccc(OC)c(S(=O)(=O)N2CCCC2C(=O)N2CCc3ccccc3C2)c1 (centres undefined)	none (no result: RBBP9 inhibitor)
COC(=O)CCC(=O)OC1(C)C(=O)C2=CN(c3ccccc3)C(c3ccc(OC)cc3)=CC2=C(Br)C1=O (centres undefined)	GSTO1 counter 45 (no result: RBBP9 inhibitor) | GSTO1 confirm inactive
COc1ccc(N(C(=O)Cc2cccs2)C(C(=O)NC2CCCC2)c2ccncc2)cc1OC (centres undefined)	none (no result: RBBP9 inhibitor)
COc1cc(-c2nnc(SCc3cc(=O)oc4cc(O)c(O)cc34)o2)cc(OC)c1OC	GSTO1 counter 59 | GSTO1 confirm 39
O=[N+]([O-])c1ccc(Nc2nc(N/N=C/c3cccc(F)c3)nc(N3CCCC3)n2)cc1	none
CSc1nncc(/C(C)=N\Nc2ccccc2)n1	GSTO1 counter 38.2 | GSTO1 confirm inactive
CC(=O)Nc1ccc(C(C#N)=Cc2ccc(N(C)CCC#N)cc2)cc1	none (no result: GSTO1 counter, PAD4 FP inh, Fam108B counter, PME-1 primary, RBBP9 inhibitor)
O=c1c2c([N+](=O)[O-])cc([N+](=O)[O-])cc2sn1-c1ccc(Br)cc1	GSTO1 counter 38, RBBP9 inhibitor 17 (no result: PRMT1 FP inh) | GSTO1 confirm inactive
Cc1ccc(C(=O)N/N=C/c2ccc(-c3cccc(Cl)c3)o2)cn1	none
C#CC(=O)N(c1cccc(OC)c1)C(C(=O)NC1CCCC1)c1cccs1 (centres undefined)	GSTO1 counter 76 | GSTO1 confirm 76
O=[N+]([O-])c1ccc(NN=Cc2cccc3ccccc23)nc1	none (no result: GSTO1 counter, PAD4 FP inh, Fam108B counter, PME-1 primary, RBBP9 inhibitor)
CCN(CC)c1ccc(/C=C2\C(=O)N(c3nnc(C)c(=O)[nH]3)N=C2C)cc1	GSTO1 counter 40.5 | GSTO1 confirm inactive
CCc1ccc(OCC(=O)NNC(=O)CSc2nnc(-c3ccc(C)cc3)n2C)cc1	none
COCCNc1nc(-c2ccc(OC)cc2C)c2sc(-c3ccccc3)cc2n1	none (no result: GSTO1 counter, PAD4 FP inh, Fam108B counter, PME-1 primary, RBBP9 inhibitor)
CCN(CC)C(=O)c1ccc(N)cc1	GSTO1 counter 43 | GSTO1 confirm inactive

Source: PubChem
